Experimental data from ChEMBL document CHEMBL2057169, “Discovery of novel tricyclic compounds as squalene synthase inhibitors” (Bioorg Med Chem, 2012).

Experiments:
Squalene synthase = target: T1, Squalene synthase (Rattus norvegicus, UniProt Q02769); assay: Inhibition of squalene synthase in rat hepatic cells; type: cell-based
T1 sequence (Q02769 whole entry): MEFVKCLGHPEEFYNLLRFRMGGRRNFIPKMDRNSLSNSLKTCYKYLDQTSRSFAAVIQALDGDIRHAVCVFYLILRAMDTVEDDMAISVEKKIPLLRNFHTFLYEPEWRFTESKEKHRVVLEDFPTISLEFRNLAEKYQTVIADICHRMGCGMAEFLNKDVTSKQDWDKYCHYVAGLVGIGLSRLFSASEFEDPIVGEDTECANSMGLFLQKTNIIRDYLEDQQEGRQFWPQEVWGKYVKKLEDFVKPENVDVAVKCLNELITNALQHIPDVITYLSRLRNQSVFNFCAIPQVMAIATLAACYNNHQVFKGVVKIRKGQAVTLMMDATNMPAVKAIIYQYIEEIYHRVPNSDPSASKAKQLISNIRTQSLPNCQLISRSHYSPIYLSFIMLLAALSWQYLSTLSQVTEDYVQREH

Hepatocyte = assay: Inhibition of cholesterol synthesis in rat hepatocytes assessed as formation of cholesterol using [14C]mevalonolactone as substrate after 1 hr by radioactivity assay; type: functional, cell-based
Outline: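 Rat hepatocytes isolated by two-step portal-vein perfusion (EGTA buffer, then 0.05% collagenase). Cells were kept if viability was over 80% by trypan blue and seeded at 10^6 cells/well in DMEM with 10% LPDS. Next day they got 5% LPDS medium with inhibitor at 0–3000 nM for 1 h at 37 °C, then [14C]mevalonolactone for 1 h. Lysates were saponified, [14C]cholesterol corrected by [3H]cholesterol recovery and BCA protein, and % inhibition taken versus 0 nM wells. Triplicate wells; three experiments.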

Rattus norvegicus = assay: Inhibition of cholesterol synthesis in Wistar rat liver assessed as reduction of [14C]-cholesterol level at 3 mg/kg, po administered as single dose measured after 1 hr by liquid scintillation counting; type: functional
Outline: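 Male Wistar rats, 6 weeks old, n = 4-6, dosed orally at 3 mg/kg in 0.5% methylcellulose, with equimolar NaOH or NaHCO3 added; vehicle-only controls. At 1 h, [14C]mevalonic acid (5 µCi/5 ml/kg) was given ip, and rats were killed 1 h later.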

marmosets [1] = assay: Lipid lowering effect in marmosets assessed as reduction in plasma total cholesterol level at 100 mg/kg, po administered once daily for 7 days; type: functional; conditions: Callitrichinae sp., in Callithrix jacchus, 168 h
Outline: (§1)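 Common marmosets, n = 8 per group, matched for body weight and plasma lipids. They were dosed orally at 100 mg/kg in 0.5% methylcellulose (5 ml/kg) once daily for 7 days. Nonfasted blood was drawn before dosing and the morning after the last dose. HDL was precipitated, then its cholesterol assayed enzymatically; non-HDL = total minus HDL cholesterol. Change was expressed relative to pre-values.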

marmosets [2] = assay: Lipid lowering effect in marmosets assessed as reduction in plasma HDL-cholesterol level at 100 mg/kg, po administered once daily for 7 days; type: functional; conditions: Callitrichinae sp., in Callithrix jacchus, 168 h; outline: as §1
marmosets [3] = assay: Lipid lowering effect in marmosets assessed as reduction in plasma non HDL-cholesterol level at 100 mg/kg, po administered once daily for 7 days; type: functional; conditions: Callitrichinae sp., in Callithrix jacchus, 168 h; outline: as §1
marmosets [4] = assay: Lipid lowering effect in marmosets assessed as reduction in plasma triglyceride level at 100 mg/kg, po administered once daily for 7 days; type: functional; conditions: Callitrichinae sp., in Callithrix jacchus, 168 h; outline: as §1

COc1cccc([C@H]2O[C@H](CCn3nnc(CC(=O)O)n3)c3cccn3-c3ccc(Cl)cc32)c1OC
IC50 (Squalene synthase): 1.1 nM
IC50 (Hepatocyte): 36 nM
inhibition in vivo at 3 mg/kg (Rattus norvegicus): 86%
inhibition in vivo at 100 mg/kg (marmosets [1]): 14%
inhibition in vivo at 100 mg/kg (marmosets [2]): 6%
inhibition in vivo at 100 mg/kg (marmosets [3]): 21%
inhibition in vivo at 100 mg/kg (marmosets [4]): 12%
